Experimental data from paper PMC3654864 (Journal of medicinal chemistry, 2012).
Like-named read-outs stand apart in the source and are kept apart here.

Columns and labels:
[1] = pH-responsive hydrolysis to emetine in phosphate buffer, quantified by HPLC; assay type: physicochemical; conditions: for activation to emetine at pH 5.5: pH 5.5, over a 48 h period; for percent emetine released (hydrolysis to emetine) at pH 6.5: phosphate buffer pH 6.5, 37 °C
Outline: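 Pure test compound was incubated at 37 °C in aqueous phosphate buffer at pH 5.5, 6.5 or 7.4 for 24–48 h; stability at pH 7.4 was followed up to 5 days. Samples were analysed by HPLC to quantify released emetine. Percent conversion is the percent emetine in the sample mixture.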

[2] = tested on: PC3 and LNCaP prostate cancer cell lines; assay: In-vitro cytotoxicity in PC3 and LNCaP, summary statements for both lines; assay type: cell-based, human
Outline: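 MTT colorimetric assay on human prostate cancer cells (androgen receptor-positive LNCaP, androgen receptor-negative PC3). Cells were exposed to six concentrations of test compound for 7 days, with viable cells read spectrophotometrically on days 3, 5 and 7. IC50 was taken from the day-7 read. Emetine was run in the same assay.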

[3] = tested on: PC3 prostate cancer cell lines; assay: MTT cytotoxicity assay in PC3 cells; assay type: cell-based, human
[4] = tested on: healthy mice; assay: In-vivo toxicity study in healthy mice; conditions: for toxicity on three-week follow-up: after 100 mg/kg iv daily for five days, studied for three weeks; for appearance of mice / percent weight loss relative to control mice: 33 mg/kg; for appearance of mice: 48 hours; for percent weight loss relative to control mice: within 48 hours of daily dosing; for percent weight change within 48 hours versus control group: 100 mg/kg; for signs of toxicity: 100 mg/kg body weight daily for five days
[5] = tested on: LNCaP prostate cancer cell lines; assay: MTT cytotoxicity assay in LNCaP cells; assay type: cell-based, human; conditions: 7 day, relative to compound 13
[6] = PC3, Figures 4a-f, time at which optimum IC50 is reached or pattern

CC[C@H]1CN2CCc3cc(OC)c(OC)cc3[C@@H]2C[C@@H]1C[C@@H]1c2cc(OC)c(OC)cc2CCN1C(=O)/C=C\C(=O)O [Compound 21]
activation to emetine at pH 5.5 [1]: activated to emetine
percent emetine released (hydrolysis to emetine) at pH 6.5 ([1]; within 48 hours): about 50%

CC[C@H]1CN2CCc3cc(OC)c(OC)cc3[C@@H]2C[C@@H]1C[C@@H]1c2cc(OC)c(OC)cc2CCN1C(=O)/C=C(/C)C(=O)O [Compound 22]
activation to emetine at pH 5.5 [1]: activated to emetine
percent emetine released (hydrolysis to emetine) at pH 6.5 ([1]; within 48 hours): ~80%

CC[C@H]1CN2CCc3cc(OC)c(OC)cc3[C@@H]2C[C@@H]1C[C@@H]1c2cc(OC)c(OC)cc2CCN1C(=S)[S-].[Na+] [Compound 13]
activation to emetine at pH 5.5 [1]: activated to emetine
percent hydrolysis to emetine at pH 5.5 ([1]; phosphate buffer pH 5.5, 37 °C, within 48 hours): about 94.5%
percent emetine released (hydrolysis to emetine) at pH 6.5 ([1]; within 48 hours): 13.2%
7th day IC50 fold higher than emetine ([2]; LNCaP and PC3, 7th day, relative to emetine): about 3 fold
progress of cytotoxicity (IC50) over day 3, 5 and 7 [3, 6]: an optimum IC50 value was obtained by day 5
toxicity on three-week follow-up [4]: no noticeable effect of toxicity
appearance of mice ([4]; iv): appeared healthy with no noticeable signs of toxicity
percent weight loss relative to control mice ([4]; iv): no significant difference
percent weight change within 48 hours versus control group ([4]; iv): very similar to that obtained for the control group
signs of toxicity ([4]; iv): no sign of toxicity

CC[C@H]1CN2CCc3cc(OC)c(OC)cc3[C@@H]2C[C@@H]1C[C@@H]1c2cc(OC)c(OC)cc2CCN1C(=S)SCc1ccccc1 [Compound 14]
fold increase of IC50 relative to 13 [5]: about 24 fold
fold increase of IC50 relative to 13 ([3]; PC3, 7 day, relative to compound 13): ~18 fold
progress of cytotoxicity (IC50) over day 3, 5 and 7 [3, 6]: progressive decrease in IC50 values

CC[C@H]1CN2CCc3cc(OC)c(OC)cc3[C@@H]2C[C@@H]1C[C@@H]1c2cc(OC)c(OC)cc2CCN1C(=O)/C=C\C(=O)[O-].[Na+] [Compound 25]
activation to emetine at pH 5.5 [1]: activated to emetine

CC[C@H]1CN2CCc3cc(OC)c(OC)cc3[C@@H]2C[C@@H]1C[C@H]1NCCc2cc(OC)c(OC)cc21.Cl.Cl [emetine, Emetine, reference compound]
IC50 ([2]; Homo sapiens, LNCaP, read-out: IC50 range of emetine): 0.0237 to 0.0329 µM
lethality ([4]; iv, 33 mg/kg body weight, within the period of study): did not kill the mice
average weight loss over a 48 hour period ([4]; iv, 33 mg/kg daily dosing): about 3.6%
appearance of mice ([4]; iv): appeared lethargic
percent weight loss relative to control mice ([4]; iv): about 4
lethality ([4]; iv, single dose 100 mg/kg body weight, within 48 hours): killed all three mice

CC[C@H]1CN2CCc3cc(OC)c(OC)cc3[C@@H]2C[C@@H]1C[C@@H]1c2cc(OC)c(OC)cc2CCN1C(=O)NCc1ccccc1 [Compound 7]
progress of cytotoxicity (IC50) over day 3, 5 and 7 [3]: reach an optimum by day 3

CC[C@H]1CN2CCc3cc(OC)c(OC)cc3[C@@H]2C[C@@H]1C[C@@H]1c2cc(OC)c(OC)cc2CCN1C(=S)NCc1ccc(OC)cc1 [Compound 5]
progress of cytotoxicity (IC50) over day 3, 5 and 7 [3, 6]: an optimum IC50 value was obtained by day 5

CC[C@H]1CN2CCc3cc(OC)c(OC)cc3[C@@H]2C[C@@H]1C[C@@H]1c2cc(OC)c(OC)cc2CCN1S(=O)(=O)c1ccc(OC)cc1 [Compound 12]
progress of cytotoxicity (IC50) over day 3, 5 and 7 [3]: an optimum IC50 value was obtained by day 5

CC[C@H]1CN2CCc3cc(OC)c(OC)cc3[C@@H]2C[C@@H]1C[C@@H]1c2cc(OC)c(OC)cc2CCN1C(=S)NCc1ccc(Cl)cc1 [Compound 6]
progress of cytotoxicity (IC50) over day 3, 5 and 7 [3, 6]: reach an optimum by day 3

CC[C@H]1CN2CCc3cc(OC)c(OC)cc3[C@@H]2C[C@@H]1C[C@@H]1c2cc(OC)c(OC)cc2CCN1C(=O)OCc1ccccc1 [Compound 15]
progress of cytotoxicity (IC50) over day 3, 5 and 7 [3, 6]: progressive decrease in IC50 values

CC[C@H]1CN2CCc3cc(OC)c(OC)cc3[C@@H]2C[C@@H]1C[C@@H]1c2cc(OC)c(OC)cc2CCN1C(=O)/C=C(/C)C(=O)[O-].[Na+] [Compound 26]
activation to emetine at pH 5.5 [1]: activated to emetine
percent emetine released (hydrolysis to emetine) at pH 6.5 ([1]; within 48 hours): about 50%
progress of cytotoxicity (IC50) over day 3, 5 and 7 [3]: an optimum IC50 value was obtained by day 5
toxicity on three-week follow-up [4]: no noticeable effect of toxicity
percent weight change within 48 hours versus control group ([4]; iv): very similar to that obtained for the control group
signs of toxicity ([4]; iv): no sign of toxicity

CC[C@H]1CN2CCc3cc(OC)c(OC)cc3[C@@H]2C[C@@H]1C[C@@H]1c2cc(OC)c(OC)cc2CCN1C(=O)NCc1ccc(Cl)cc1 [Compound 9]
progress of cytotoxicity (IC50) over day 3, 5 and 7 [3, 6]: reach an optimum by day 3

CC[C@H]1CN2CCc3cc(OC)c(OC)cc3[C@@H]2C[C@@H]1C[C@@H]1c2cc(OC)c(OC)cc2CCN1C(=O)NCc1ccc(OC)cc1 [Compound 8]
progress of cytotoxicity (IC50) over day 3, 5 and 7 [3]: progressive decrease in IC50 values

CC[C@H]1CN2CCc3cc(OC)c(OC)cc3[C@@H]2C[C@@H]1C[C@@H]1c2cc(OC)c(OC)cc2CCN1C(=O)/C=C(/CC(=O)[O-])C(=O)[O-].[Na+].[Na+] [Compound 27]
activation to emetine at pH 5.5 [1]: activated to emetine

CC[C@H]1CN2CCc3cc(OC)c(OC)cc3[C@@H]2C[C@@H]1C[C@@H]1c2cc(OC)c(OC)cc2CCN1C(=O)CCC(=O)[O-].[Na+] [Compound 24]
progress of cytotoxicity (IC50) over day 3, 5 and 7 [3]: an optimum IC50 value was obtained by day 5
